Shown are actives, neighbours in structure and some others; about 3.8% of the full set was active somewhere.
T cell modulator: modulators of CD8 T cell-vesicle binding, primary screen, mouse 2C CD8+ T cells, flow cytometry. AID 2052, 2009. response (vesicle binding), % at 7 µM. 330,000 tested, 0.068% active. 2C CD8+ T cell-vesicle binding; hits give low values;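 active = response, share of CD8 T cells binding vesicles, and their 90th percentile fluorescence all below set limits, cut at about 80% in these data, passing the limit was not always enough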;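 also: values below 100% mean blocked vesicle binding to the CD8+ T cells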
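Read-out – percent CD8+ FL2 mean versus row control · System – murine 2C transgenic CD8+ T lymphocytes · Times – 1.5 h cell–vesicle binding at 37 °C, then 20 min icy labelling · Control set – naked vesicles low, QL9 vesicles with vehicle high · Detection – cytometric PE anti-B7-1 and Alexa647 anti-CD8 signals after 1% paraformaldehyde fixation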
rCAG RNA binder: binders of r(CAG) RNA repeats, primary screen, biochemical, fluorescence | r(CAG) RNA repeat, TO-PRO-1 dye displacement fluorescence | inhibition, % at 3 µM | 370,000 tested, 1.3% active;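 active = inhibition above the plate cutoff, the mean of all test compounds on that plate plus 3 SD, cut at about 35% in these data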;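 also: 0% = DMSO alone and 100% = 100 µM mitoxantrone as full dye displacement; higher means more dye released from RNA so lower well fluorescence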
MPTP inh: mitochondrial permeability transition pore inhibitors, primary screen, biochemical, isolated mouse mitochondria, absorbance; Ca2+ swelling absorbance, 30 min; inhibition, % at 10 µM; 360,000 tested, 1.4% active; AID 602449, 2012;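 active = inhibition of 50% or more, scaled per plate between neutral and stimulator controls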;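 also: 0% = DMSO wells given calcium and 100% = 1 mM EGTA wells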
Exocytosis inh: LAMP-1 surface exposure blockers, TALL-104 cells – cell-based, flow cytometry, MLPCN library, primary screen; AID 651702, 2012; 360,000 tested, 0.66% active; TALL-104 LAMP-1 surface exposure; cells stimulated with thapsigargin and PMA; inhibition, % at 10 µM;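 active = inhibition above about 55%, limit read from the data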
Beta2AR agonist: beta2AR agonists driving receptor internalization, primary screen, cell-based, FAP fluorogen, flow cytometry | Beta-2 adrenergic receptor (Homo sapiens), P07550 | Am2.2-beta2AR cells | response, % (concentration not given with the values) | 340,000 tested, 0.43% active;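 active = response above a set limit, near 3 SD of response in nonfluorescent compounds, cut at about 42% in these data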
Target sequence (P07550 whole entry, looked up): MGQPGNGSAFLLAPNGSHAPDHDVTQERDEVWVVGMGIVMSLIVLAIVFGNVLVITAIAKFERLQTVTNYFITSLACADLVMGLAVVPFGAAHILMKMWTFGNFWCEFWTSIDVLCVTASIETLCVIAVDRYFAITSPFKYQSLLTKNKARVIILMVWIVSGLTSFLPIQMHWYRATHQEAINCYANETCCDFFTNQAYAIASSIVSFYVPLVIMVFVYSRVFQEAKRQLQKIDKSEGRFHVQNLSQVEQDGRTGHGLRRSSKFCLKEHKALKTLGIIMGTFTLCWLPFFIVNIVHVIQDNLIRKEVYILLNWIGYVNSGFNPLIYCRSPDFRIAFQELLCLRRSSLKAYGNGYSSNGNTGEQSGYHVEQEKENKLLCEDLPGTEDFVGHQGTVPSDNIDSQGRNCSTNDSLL
V-ATPase pHluor: regulators of yeast V-ATPase proton pumping, primary screen, pHLuorin cytosolic pH fluorescence | S. cerevisiae | 350,000 tested, 0.37% active | response, % at 10 µM; in the data active = response mostly above about 7.3%, no sharp cut-off; inactive = mostly below about 5.4%; also: actives read high
Exocytosis CP01: inhibitors of lytic granule exocytosis, confirmation, TALL-104 cells, flow cytometry, Cherry Pick01; shares compounds with Exocytosis inh; LAMP-1 externalization; stimulated with PMA plus thapsigargin; inhibition, % at 10 µM; 1,500 tested, 11% active; in the data active = inhibition above about 60%;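 also: 0% = stimulated vehicle wells and 100% = unstimulated wells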
Numbers without * were called inactive; i = inactive; . = not tested or not shown.

SMILES	T cell modulator	rCAG RNA binder	MPTP inh	Exocytosis inh	Beta2AR agonist	V-ATPase pHluor	Exocytosis CP01
CCN1C(=O)N[C@@H](c2cccc(C(F)(F)F)c2)[C@@H](C(=O)OC)[C@H]1C	715.9	-7.7	1.5	101.1*	-6.1	-3.4	-12.2
CCCCCC(=O)NC1CCCCN(Cc2cccc(Cl)c2)C1=O (stereo not drawn)	.	-3.0	.	.	.	.	.
Cc1ccc(C(=O)c2c(C)oc3c2C(=O)C(=O)c2ccccc2-3)cc1	182.2	.	-0.5	103.0*	47.0*	1.2	42.4
c1ccc(-c2nc(NC3CCCC3)c3ccccc3n2)cc1	160.7	6.7	3.0	57.4*	-0.9	-1.7	-5.2
COC(=O)[C@H](CC(C)C)N1Cc2nnn(Cc3ccccc3)c2-c2ccccc2S1(=O)=O	.	-3.3	.	.	.	.	.
CCn1c(Cc2cccs2)nnc1SCC(=O)Nc1ccccc1-c1ccccc1	.	1.3	.	.	.	.	.
CC(=O)Nc1cccc(C(C)C2=CCCCC2)c1 (stereo not drawn)	.	0.2	.	.	.	.	.
C=CCNC(=O)Nc1ccc2c(c1)[C@@]1(CC(=O)N(CC(C)C)C1c1ccccc1)C(=O)N2C (stereo partly drawn)	.	3.6	.	.	.	.	.
COc1ccccc1CNc1nc(NCc2ccc(C(C)C)cc2)c2sccc2n1	.	3.5	49.1	61.9*	.	.	85.3*
Cc1ccc(-n2nnc3c(=O)oc4ccccc4c32)cc1	360.6	4.3	-5.4	93.5*	13.2	-1.5	83.0*
Clc1ccc(OCCCNCc2ccccc2)c2ccccc12	254.9	16.2	13.3	99.4*	14.9	-2.9	6.4
COc1ccc(-c2cn[nH]c2-c2ccc(OCc3ccccc3)cc2O)cc1OC	266.2	2.6	2.9	64.2*	21.9	-2.0	-3.9
CC1(C2CC2)NC(=O)N(CC(=O)NCC(=O)Nc2ccc(F)c(F)c2F)C1=O (stereo not drawn)	276.1	0.9	-1.7	56.0*	-6.9	5.6	-12.1
O=C(Nc1ccc2c(c1)OCO2)NC1CCN(S(=O)(=O)c2ccc(F)cc2)CC1	.	1.2	.	.	.	.	.
COc1ccc(N2CCN(CCCNC(=O)CCc3ccc(F)cc3)CC2)cc1	.	2.6	.	.	.	.	.
COc1ccc(S(=O)(=O)N(C)C)cc1NC(=O)CCCSc1ccccc1	557.6	-1.9	-0.6	94.6*	-16.1	-0.6	-5.3
COC(=O)Cn1cnc2c(NC(=O)c3ccccc3)ncnc21	.	0.5	.	.	.	.	.
Oc1ccc(Cl)cc1/C=C/c1ccc2cccc(O)c2n1	.	32.0	14.5	78.3*	9.1	-1.1	-9.2
CC(C)N1Cc2nnn(Cc3ccc(F)cc3)c2-c2cc(F)ccc2S1(=O)=O	.	1.4	.	.	.	.	.
COc1ccc(CC(CN)c2ccccc2)cc1 (stereo not drawn)	245.3	8.0	-0.3	57.5*	-1.7	1.2	-7.8
C=CCOc1ccc(C(=O)c2ccccc2)c(OCC(=O)NC2(C#N)CCCC2)c1	274.6	1.8	-0.8	61.0*	-12.1	-1.8	-13.2
Cc1ccc(C)c(N(CC(=O)NC2CCCC2)C(=O)CCC(=O)Nc2nccs2)c1	222.8	-7.4	0.1	78.1*	0.8	4.2	-11.5
O=C(Nc1cnn(Cc2ccccc2)c1)c1cc2nc(-c3ccco3)cc(C(F)(F)F)n2n1	258.9	7.2	-6.3	96.2*	-17.7	4.2	-4.9
CCN(CC)CCCN(C(=O)c1ccc(Br)cc1)c1nc(-c2ccc(OC)cc2)cs1	183.9	2.0	2.7	62.7*	11.6	3.6	-8.9
Cc1cccc(Oc2sc(C(=O)c3ccccc3)c(N)c2C#N)c1C	528.9	-4.6	0.4	65.6*	35.3	0.4	5.3
SMILES	T cell modulator	rCAG RNA binder	MPTP inh	Exocytosis inh	Beta2AR agonist	V-ATPase pHluor	Exocytosis CP01
COc1ccc(S(=O)(=O)NCC2CCCO2)cc1NC(=O)c1ccc(Cl)cc1 (stereo not drawn)	476.9	-2.1	-0.1	4.4	2.1	-4.4	.
CCOc1cccc(CN(CC)CC2CCCN(CCc3cccc(OC)c3)C2)c1O (stereo not drawn)	319.8	-11.6	1.9	85.4*	6.7	-0.3	-11.6
CCc1nc2ccc(C(=O)Nc3cc(-c4ccccc4)ccc3OC)cn2c1N(CCN(C)C)CC1CC1	.	1.8	-4.0	59.5*	.	.	48.9
N=c1n(Cc2ccccc2)c2ccccc2n1CC(O)c1ccco1 (stereo not drawn)	148.4	10.0	-2.2	-3.6	-2.2	1.2	.
Nc1c(C(=O)c2ccccc2)sc2nsc(SCCN3CCCC3)c12	434.0	-3.4	5.9	64.0*	-234.0	1.2	-4.1
CSc1ccccc1NC(=O)CN(C)C(=O)CCc1c[nH]c2ccccc12	197.4	0.1	0.5	62.5*	18.6	2.1	-14.8
COc1ccc2noc3c2c1C(=O)c1ccccc1-3	i	i	2.3	88.3*	-555.0	-0.5	23.3
Cc1[nH]c(C)c(S(=O)(=O)N(C)Cc2ccccc2)c1C(=O)N1CCCC1	376.4	-3.6	0.4	-13.9	0.0	-1.8	.
CCOc1ccc(N(CC(=O)Nc2c(C)n(C)n(-c3ccccc3)c2=O)S(=O)(=O)c2cccs2)cc1	.	0.1	.	.	.	.	.
O=C(c1ccc(C#Cc2ccccc2)cc1)N1CCC(O)CC1	.	-0.8	.	.	.	.	.
CC(C)c1ccc(CC(C)C2C3=C(CCCC3=O)OC3=C2C(=O)CCC3)cc1 (stereo not drawn)	215.8	-3.8	-1.9	-3.0	-10.4	0.9	.
N#Cc1c(NC(=O)c2ccc(Br)o2)n(-c2ccccc2)c2nc3ccccc3nc12	166.2	22.3	48.3	72.3*	-16.4	-2.0	96.5*
CCCn1nc(NS(=O)(=O)c2cccc3nonc23)c2cc3cc(C)ccc3nc21	401.5	23.2	0.9	-6.2	18.6	-2.0	.
COc1ccc(-c2ccc3c(n2)CCCN3S(=O)(=O)c2ccc(C#N)cc2)cc1	.	4.0	.	.	.	.	.
NS(=O)(=O)c1ccc(CCNCc2ccccc2OCc2ccc(Cl)cc2)cc1	259.3	6.9	13.8	56.6*	22.8	3.6	-11.3
CCOc1ccc2c(c1)C(C)=CC(C)(C)N2S(=O)(=O)c1ccc(NC(C)=O)cc1	137.8	-4.6	0.3	69.0*	19.7	0.0	-12.3
Cc1ccc(-c2nc(CSc3nc4ccccc4c(=O)n3CCO)cs2)cc1	175.4	4.8	4.2	-5.6	3.6	-2.1	.
Cc1cccc(-c2cccc3c4c([nH]c23)[C@@H]2C[C@H](N(C)C(=O)NC3CCCCC3)[C@H]([C@H](C)O)CN2CC4)c1	.	7.4	.	.	.	.	.
CCOc1ccc(S(=O)(=O)n2cc(-c3ccc(F)cc3)c(N)n2)cc1	331.0	4.0	-0.1	74.0*	-11.0	-3.4	2.5
COc1ccc(NC(=O)N(C)C[C@H]2OCc3cnnn3CCCC(=O)N([C@H](C)CO)C[C@@H]2C)c(OC)c1	.	5.3	.	.	.	.	.
Cc1ccc(NC(=O)CSc2nnc(-c3ccoc3C)n2CCCN(C)C)cc1Cl	464.1	-6.0	0.2	62.6*	-9.4	9.9	-4.8
N#C/C(=C\c1ccc(N2CCOCC2)c([N+](=O)[O-])c1)c1nc2ccccc2[nH]1	246.4	5.8	8.8	1.8	1.0	-3.5	.
